Compounds with a hit are over-represented: about 1.9% of the library has one in this group of screens.
Yeast superoxide – reduction of superoxide in aged yeast, primary screen, HTS | S. cerevisiae aged cells, superoxide DHE fluorescence; stronger effect = lower value | superoxide response (% of plate mean), % at 10 µM | 0.18% of 330,000 active;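 active = superoxide response under a set limit, about three screen SD below normal, cut at about 65% in these data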;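 also: yeast aged for seven days with compound at 30 °C before DHE staining; 100% = average MFI of all compound-treated wells on the plate with controls excluded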
UCH37 DUB inh – inhibitors of human UCH37 deubiquitinase, primary screen, biochemical, Ub-AMC cleavage, fluorescence; inhibition, % (concentration not given with the values); purified proteasome/UCH37; 0.33% of 330,000 active; AID 588478, 2011;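 active = mean inhibition over replicate wells above about 20%, limit read from the data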;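 also: 0% = compound-free wells with enzyme and 100% = wells lacking proteasome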
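Material: human UCH37 enzyme supplied as purified proteasome complex. Measure: % inhibition of Ub-AMC cleavage fluorescence. Medium: pH 7.4 Tris-HCl (50 mM) with ovalbumin, ATP-MgCl2, DTT. Times: 30 min preincubation with enzyme, 25 min cleavage at room temperature. Detection: AMC fluorescence intensity at 355/460 nm.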
Rce1 inhib – yeast Rce1p protease inhibitors, primary screen, biochemical, fluorescence, cell-free homogeneous; yeast membranes, quenched prenylated peptide cleavage fluorescence; CAAX prenyl protease 2 (Saccharomyces cerevisiae (strain ATCC 204508 / S288c)), Q03530; calls only; 0.27% of 290,000 active;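 active = fall in fluorescence gain of 50% or more versus controls, with final raw signal at or below 3038400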;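 also: plate controls were neutral control wells for no effect and wells lacking membranes for full effect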
NR1D1 modulator – modulators of Rev-erb alpha DNA binding, primary screen, biochemical, FITC-DNA, fluorescence polarization, uHTS; Nuclear receptor subfamily 1 group D member 1 (Homo sapiens), P20393; Rev-erbα–FITC-DNA binding, 90 min; activity, % at 10 µM; 0.79% of 370,000 active; AID 1259318, 2017;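 active = activity above about 14%, limit read from the data; passing the limit was not always enough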;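 also: 0% = DMSO wells with 35 nM protein and 100% = DMSO wells with 750 nM protein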
Target sequence (P20393 whole entry, looked up): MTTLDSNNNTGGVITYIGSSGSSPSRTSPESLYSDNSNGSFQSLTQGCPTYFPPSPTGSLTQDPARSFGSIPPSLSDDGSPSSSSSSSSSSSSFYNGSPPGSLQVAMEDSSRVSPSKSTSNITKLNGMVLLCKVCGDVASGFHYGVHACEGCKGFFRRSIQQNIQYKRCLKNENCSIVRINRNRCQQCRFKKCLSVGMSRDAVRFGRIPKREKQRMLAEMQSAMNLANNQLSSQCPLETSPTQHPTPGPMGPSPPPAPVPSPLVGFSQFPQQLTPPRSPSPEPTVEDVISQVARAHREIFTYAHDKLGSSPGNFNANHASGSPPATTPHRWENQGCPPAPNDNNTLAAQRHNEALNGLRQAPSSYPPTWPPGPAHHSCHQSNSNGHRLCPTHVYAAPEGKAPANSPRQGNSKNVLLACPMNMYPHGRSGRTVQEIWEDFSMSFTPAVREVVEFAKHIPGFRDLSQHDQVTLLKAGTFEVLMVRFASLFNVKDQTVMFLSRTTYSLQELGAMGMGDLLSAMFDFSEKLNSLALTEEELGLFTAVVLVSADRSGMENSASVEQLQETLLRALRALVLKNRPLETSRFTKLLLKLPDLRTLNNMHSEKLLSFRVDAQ
PG9 binder – binders of HIV-1 gp120 antibody PG9, primary screen, biochemical, TR-FRET | HIV-1 gp120 / PG9 antibody interaction | TR-FRET gp120-PG9 antibody binding | inhibition, % at 6.7 µM | 0.43% of 360,000 active; in the data active = inhibition above about 8.5%
MIN6 prolif-1 – inducers of MIN6 beta-cell proliferation, primary screen, ATP luminescence, uHTS; MIN6 cells proliferation, ATPlite luminescence, 48 h; cells starved in 0.2% serum; 100% = growth in 10% serum; proliferation, % at 10 µM; 0.29% of 330,000 active; AID 2380, 2010;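 active = compounds whose signal lies at least 3.5 SD above the mean of all wells on their plate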;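 also: 0% = DMSO-treated cells in low-serum medium and 100% = 10% serum control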
MIN6 prolif-2 – inducers of beta-cell proliferation in MIN6, confirmation, MIN6 cells, mouse | AID 463095, 2010 | proliferation increase, % at 50 µM | 920 tested, under 10 active | ATPlite luminescence, 48 h; cells kept in 0.2% serum; scaled between 0.2% and 10% serum | shares compounds with MIN6 prolif-1;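 active = proliferation increase above 40% at any of the four tested concentrations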
* hit, by the source's call; i = inactive; x = no result given; + = active, no number.

SMILES	Yeast superoxide	UCH37 DUB inh	Rce1 inhib	NR1D1 modulator	PG9 binder	MIN6 prolif-1	MIN6 prolif-2
CCOC(=O)C(C(C)=NNC(=O)c1ccccc1[N+](=O)[O-])C(C)C (centres undefined)	x	4	x	x	x	x	x
CCCOc1c(Cl)cc(C(=O)NC)cc1OC	95	x	i	-4	1	9.7*	5
COc1ccc(C=Nn2cncn2)cc1Cn1nc(C)c([N+](=O)[O-])c1C	x	5	x	x	x	x	x
O=C(NC1CCCC1)C(c1ccncc1)N(C(=O)c1csnn1)c1ccc(F)c(Cl)c1 (centres undefined)	92	-1	i	-2	-2	5.9*	0
CN(C(=O)COC(=O)c1nc(-c2ccccc2)n(-c2ccccc2)n1)C1CCS(=O)(=O)C1 (centres undefined)	111	0	i	1	-1	-2	x
COc1cc2[nH]c(=O)n(CCCCCC(=O)NC3CCCC3)c(=O)c2cc1OC	84	-8	x	5	2	5.7*	-2
CCCCCOC(=O)Cn1c(N2CCCCCC2)nc2c1c(=O)[nH]c(=O)n2C	101	-2	i	6	-1	9.2*	-5
Cc1nc(N)c(C#N)c(-c2ccc3c(c2)OCO3)c1C	107	-133	i	-2	1	5.3*	2
O=C(O)C(c1ccccc1)N1C(=O)/C(=C\c2ccc(-c3ccc(Br)cc3)o2)SC1=S (centres undefined)	x	x	i	6	-3	-5	x
CCN(CC)CCCC1(CN)OCCc2ccccc21 (centres undefined)	97	-6	i	3	0	8.4*	0
CC1CC(C)CN(C(=O)c2cc(S(=O)(=O)N3CCCCC3)ccc2Cl)C1 (centres undefined)	97	x	i	-1	-1	14*	-5
C=CCn1c(N2CCN(c3ccc(OC)cc3)CC2)nc2c1c(=O)n(C)c(=O)n2C	100	2	i	-5	-2	8.3*	-3
COc1ccc(-c2ccc(-c3noc(-c4ccc(OC)c(OC)c4)n3)c(OC)n2)cc1	x	x	x	10	-1	x	x
CCCn1cnc2scc(-c3ccc(C)cc3)c2c1=O	76	6	x	-4	0	14*	-2
Cc1nn(-c2ccccc2)c(N2CCCC2)c1C=NNC(=S)Nc1cc(C(F)(F)F)ccc1Cl	x	-16	x	x	x	x	x
Cc1ccc(SCCC(=O)N2CCOCC2)cc1	83	1	i	4	1	5.1*	2
CC(=NS(=O)(=O)c1ccc(C)cc1)N1CCCCC1	x	2	x	x	x	x	x
O=C(ON=C(c1ccccc1)c1ccccn1)c1ccc(Cl)c(Cl)c1	x	2	x	x	x	x	x
COc1ccc(C=NNC(=O)Cn2nc([N+](=O)[O-])cc2C)c(OC)c1OC	x	0	x	x	x	x	x
COc1ccc(OC)c(NC(=O)c2ccccc2NS(=O)(=O)c2cccc3cccnc23)c1	88	4	i	-6	0	5.4*	-5
C#CCOC(=O)c1ccc(-n2cncn2)nc1	84	0	i	-2	-1	5.9*	-1
COC(=O)N[C@H](CC(C)=O)c1ccccc1	x	x	i	x	x	12*	0
COc1ccc(CCNC(=O)CCN2C(=O)c3cccc4cccc(c34)C2=O)cc1OC	95	-2	i	-3	-1	7.9*	0
CN1CCN(c2nc(C#N)cc(-c3ccccc3)n2)CC1	104	-20	i	0	-2	9.8*	-5
C=CCOn1c(=O)c(-c2ccc(Br)cc2)[n+]([O-])c2ccccc21	82	-14	i	-2	-1	8.9*	-2
SMILES	Yeast superoxide	UCH37 DUB inh	Rce1 inhib	NR1D1 modulator	PG9 binder	MIN6 prolif-1	MIN6 prolif-2
Cc1ccc(C(=O)N/C(=C/c2cccnc2)C(=O)NCc2ccco2)cc1	95	1	i	2	1	4.7*	-1
CCc1n[nH]c(=S)n1N=Cc1ccccn1	x	2	x	x	x	x	x
Fc1ccc(OCc2nn[nH]n2)c(F)c1	93	-1	i	-5	0	7.1*	0
Cc1cc(C(=O)NN=Cc2ccc([N+](=O)[O-])o2)c(C)o1	x	10	x	x	x	x	x
CC1CCC(n2c(=S)[nH]c3ccccc3c2=O)CC1 (centres undefined)	103	0	i	10	0	11*	-4
CCn1c(CNC(=O)c2ccccc2OC)nnc1SCC(=O)c1ccc(F)cc1	110	3	i	9	-2	5.8*	2
O=C(NCc1ccccn1)C1CCCN(S(=O)(=O)c2ccc(Br)cc2)C1 (centres undefined)	94	3	x	3	0	5.8*	0
COc1cc(C=NNC(=O)Cc2ccc(Br)cc2)cc(OC)c1O	x	2	x	x	x	x	x
O=c1[nH]c2c(oc3ccccc32)c(=O)n1Cc1ccccc1	97	-7	i	-5	2	-3	x
CCC(=O)N1CCN(c2ccc(NC(=O)c3cc4ccccc4o3)cc2Cl)CC1	135	0	+	8	-2	1	x
Cc1ccc(NC(=O)CN(C)CC(=O)Nc2ccccc2Oc2ccccc2)cc1	96	1	i	-6	0	-4	x
CCN(CC)C(=O)C(=O)NN=Cc1ccc(C(=O)OC)cc1	x	2	x	x	x	x	x
CCCOc1ccc(Br)cc1C=NO	x	3	x	x	x	x	x
COc1ccc(/C=C/C(=O)Oc2ccc(C=NNC(=O)c3ccccc3)cc2)cc1OC	x	4	x	x	x	x	x
O=C(COc1c(Br)cc(Br)cc1Br)NN=Cc1ccco1	x	5	x	x	x	x	x
O=C(NN=Cc1ccccn1)C(O)c1ccccc1 (centres undefined)	x	-1	x	x	x	x	x
COc1ccccc1NC(=O)C(C)OC(=O)C1CCN(S(=O)(=O)c2ccc(C)c(C)c2)CC1 (centres undefined)	86	x	i	0	-2	16*	-5
Cc1ccc(-c2nn(C(C)(C)C)c3ncnc(NS(=O)(=O)c4ccc([N+](=O)[O-])cc4)c23)cc1	100	4	x	-2	-2	-4	x
CCCN1C=CC(=C/C=C(\C#N)C(=O)OCC)C=C1	119	x	i	x	x	-3	x
COc1ccccc1C(C)NCC(=O)Nc1ccccc1C(F)(F)F (centres undefined)	102	1	i	3	2	5.3*	-6
Oc1[nH]c2ccccc2c1N=NC(=S)N1CCOCC1	111	x	i	x	x	-6	x
COCCCNC(=S)NN=Cc1cccc(OC)c1O	x	-20	x	x	x	x	x
COc1ccccc1/C=C\C=NNC(=O)CCn1nnc2ccccc21	x	3	x	x	x	x	x
